Results gathered from unrelated publications.
Lines come from different studies, so protocols differ.
CYP2C19: Cytochrome P450 2C19 (CYP2C19, Homo sapiens, UniProt P33261)

| Structure (SMILES) | tested on | test | system | conditions | measurement | value |
| --- | --- | --- | --- | --- | --- | --- |
| O=C[C@H](C[C@@H]1CCNC1=O)NC(=O)[C@H](CC1CCCCC1)NC(=O)c1cc2ccccc2[nH]1 |  |  | dog, plasma | intravenous, 4 mg/kg | Cmax | 9770 µg/mL |
| CCOC(=O)[C@@](C)(O)[C@@H]1C[C@@H](CO[Si](c2ccccc2)(c2ccccc2)C(C)(C)C)O[C@H]1n1cc(F)c(=O)[nH]c1=O | A549 | cell growth or viability, MTT |  | 42 h | CC50 | 236 µM |
| N=c1c2c(-c3ccccc3)c(-c3ccccc3)n(Cc3ccccc3)c2ncn1[C@H]1CC[C@H](O)CC1 |  |  | male beagle dog, plasma | intravenous, 0.5 mg/kg, single dose | clearance | 1.2 mL/min/kg |
| COc1cc2c(c(OC)c1OC)-c1ccc(OC)c(=O)cc1[C@@H](NC(C)=O)CC2 | HFF-1 | cell growth or viability, resazurin |  | 72 h | CC50 | 0.024 µM |
| CCC[C@@](N)(CO)CCc1ccc(OCCCCCC(C)C)cc1 |  |  | dog, plasma | oral, 2.5 mg/kg | Cmax | 69.2 nM |
| COC(=O)C(NC(=O)c1cn(CCCCCF)c2ccccc12)C(C)(C)C (stereo not drawn) |  |  | male Sprague-Dawley rat, plasma | subcutaneous, 200 µg/kg | Tmax | 2.83 h |
| CC(C)C[C@H](NC(=O)[C@@H](NC(=O)/C=C/c1ccccc1F)C(C)C)C(=O)N[C@H](C=O)C[C@@H]1CCCNC1=O | A549 | cell growth or viability, MTT |  | 24 h | CC50 | > 100 µM |
| COC(=O)C1CCN(C(=O)c2ccc(NCc3cnc4nc(N)nc(N)c4n3)cc2)CC1 | CYP2C19 | enzyme activity, inhibitor, luciferase |  | 10 µM | inhibition | -23.4% |
| CN1CCCCC1Cn1cc(C(=O)c2cc([N+](=O)[O-])ccc2I)c2ccccc21 (racemic) |  |  | mouse, plasma | intravenous, 25 mg/kg | C0 | 6 µg/mL |
| CC(C)C[C@H](NC(=O)[C@@H](NC(=O)c1ccc(Cl)cc1)C(C)C)C(=O)N[C@H](C=O)C[C@@H]1CCCNC1=O | A549 | cell growth or viability, MTT |  | 24 h | CC50 | > 100 µM |
| COC(=O)C1CCN(C(=O)c2ccc(N(C)Cc3cnc4nc(N)nc(N)c4n3)cc2)CC1 | CYP2C19 | enzyme activity, inhibitor, luciferase |  | 10 µM | inhibition | -29.4% |
| Cl.Cl.O=C(CCN1CCCCC1)c1ccc(-c2ccc(C(=O)CCN3CCCCC3)cc2)cc1 |  |  | Sprague-Dawley rat, plasma | oral, 50 mg/kg | Tmax | 0.65 h |
| C[C@H](NC(=O)/C=C/c1ccccc1)C(=O)N[C@H](C=O)C[C@@H]1CCCNC1=O | A549 | cell growth or viability, MTT |  | 24 h | CC50 | > 100 µM |
| O=S(=O)([O-])c1cccc(P(c2ccccc2)c2ccccc2)c1.[Na+] | NIH3T3 | cell growth or viability, resazurin |  | 18 h | CC50 | 189 µg/mL |
| CC(C)C[C@H](NC(=O)[C@H](CC1CCCCC1)NC(=O)/C=C/c1ccccc1)C(=O)N[C@H](C=O)C[C@@H]1CCCNC1=O | A549 | cell growth or viability, MTT |  | 24 h | CC50 | > 100 µM |
| Cc1ncc2n1-c1ccc(Cl)cc1C(c1ccccc1F)=NC2 |  | metabolic stability | beagle dog, hepatocytes | 1 µM, 4 h | compound remaining | 3% |
| CC(C)C[C@H](NC(=O)[C@@H](NC(=O)c1ccoc1)C(C)C)C(=O)N[C@H](C=O)C[C@@H]1CCCNC1=O | A549 | cell growth or viability, MTT |  | 24 h | CC50 | > 100 µM |
| CC(C)(C)NC(=O)N[C@H](C(=O)N1C[C@H]2[C@@H]([C@H]1C(=O)NC(CC1CCC1)C(=O)C(N)=O)C2(C)C)C(C)(C)C (stereo partly drawn) | A549 | cell growth or viability, neutral red |  | 48 h | CC50 | > 100 µM |
